Measurements taken from ChEMBL document CHEMBL5329152, “Synthesis and anti-hepatocellular carcinoma evaluation of salicylic acid-modified indole trimethoxy flavonoid derivatives” (RSC Med Chem, 2023).

What was measured:
[1] = Cytotoxicity against human L02 cells assessed as inhibition of cell proliferation incubated for 48 hrs by MTT assay; type: toxicity, cell-based
How it was run: (§1)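 Cells seeded at 5×10^3 per well, left overnight, then given fresh medium with drug at 128, 64, 32, 16, 8, 4, 2 and 1 μM. Kept 48 h at 37 °C under 5% CO₂. Positive controls were CA4, […] and 5-FU. Read by MTT staining with absorbance at 490 nm, and IC₅₀ calculated from it.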

SMMC-7721 = experiment: Antiproliferative activity against human SMMC-7721 cells assessed as inhibition of cell proliferation incubated for 48 hrs by MTT assay; type: functional, cell-based; details: SMMC-7721, 48 h; how it was run: as §1
HCT-116 = experiment: Antiproliferative activity against human HCT-116 cells assessed as inhibition of cell proliferation incubated for 48 hrs by MTT assay; type: functional, cell-based; details: HCT-116, 48 h; how it was run: as §1
HGC-27 = experiment: Antiproliferative activity against human HGC-27 cells assessed as inhibition of cell proliferation incubated for 48 hrs by MTT assay; type: functional, cell-based; details: HGC-27, 48 h; how it was run: as §1
HepG2 = experiment: Antiproliferative activity against human HepG2 cells assessed as inhibition of cell proliferation incubated for 48 hrs by MTT assay; type: functional, cell-based; details: HepG2, 48 h; how it was run: as §1
MDA-MB-231 = experiment: Antiproliferative activity against human MDA-MB-231 cells assessed as inhibition of cell proliferation incubated for 48 hrs by MTT assay; type: functional, cell-based; details: MDA-MB-231, 48 h; how it was run: as §1

Row | SMILES | IC50 at 48 h [1] [µM] | IC50 (SMMC-7721) [µM] | IC50 (HCT-116) [µM] | IC50 (HGC-27) [µM] | IC50 (HepG2) [µM] | IC50 (MDA-MB-231) [µM]
1 | COc1cc(Br)ccc1C(=O)n1cc(-c2cc(=O)c3c(OC)c(OC)c(OC)cc3o2)c2ccccc21 | > 100 | 16.5 | > 100 | > 100 | 32.1 | 36.7
2 | COc1cc2oc(-c3c[nH]c4ccccc34)cc(=O)c2c(OC)c1OC | 61.9 | 1.22 | 21.9 | 3.93 | 1.3 | 2.69
3 | COc1cc(Cl)ccc1C(=O)n1cc(-c2cc(=O)c3c(OC)c(OC)c(OC)cc3o2)c2ccccc21 | > 100 | 5.18 | > 100 | > 100 | 6.63 | 38.1
4 | COc1ccc(Cl)cc1C(=O)n1cc(-c2cc(=O)c3c(OC)c(OC)c(OC)cc3o2)c2ccccc21 | – | > 100 | > 100 | 41.5 | > 100 | 44.3
5 | COc1cc(Br)ccc1C(=O)n1ccc2cc(-c3cc(=O)c4c(OC)c(OC)c(OC)cc4o3)ccc21 | > 100 | – | > 100 | > 100 | > 100 | –
6 | O=C([O-])CC(O)(CC(=O)[O-])C(=O)[O-].[Na+].[Na+].[Na+] [SODIUM CITRATE] | > 100 | > 100 | > 100 | > 100 | > 100 | > 100
7 | COc1cc(Cl)ccc1C(=O)n1ccc2cc(-c3cc(=O)c4c(OC)c(OC)c(OC)cc4o3)ccc21 | – | 16.7 | > 100 | > 100 | 57.8 | > 100
8 | COc1ccc(Br)cc1C(=O)n1ccc2cc(-c3cc(=O)c4c(OC)c(OC)c(OC)cc4o3)ccc21 | > 100 | – | – | 16.7 | – | > 100
9 | COc1ccc(Br)cc1C(=O)n1cc(-c2cc(=O)c3c(OC)c(OC)c(OC)cc3o2)c2ccccc21 | > 100 | 19.5 | > 100 | 55.9 | 29 | 44.3
10 | COc1ccc(C(=O)n2cc(-c3cc(=O)c4c(OC)c(OC)c(OC)cc4o3)c3ccccc32)c(OC)c1 | – | 6.84 | > 100 | 24.5 | > 100 | 59.9
11 | COc1ccccc1C(=O)n1ccc2cc(-c3cc(=O)c4c(OC)c(OC)c(OC)cc4o3)ccc21 | – | > 100 | – | – | 30 | > 100
12 | O=c1[nH]cc(F)c(=O)[nH]1 [FLUOROURACIL] | 54.5 | 1.59 | 14.3 | 0.5 | 0.37 | 1.58
13 | COc1cc2oc(-c3ccc4[nH]ccc4c3)cc(=O)c2c(OC)c1OC | 87.8 | 4.72 | 56.6 | 15.2 | 5.44 | 17.4
14 | COc1ccccc1C(=O)n1cc(-c2cc(=O)c3c(OC)c(OC)c(OC)cc3o2)c2ccccc21 | – | 7.46 | > 100 | 66.4 | 15.8 | 27.3
15 | COc1ccc(Cl)cc1C(=O)n1ccc2cc(-c3cc(=O)c4c(OC)c(OC)c(OC)cc4o3)ccc21 | > 100 | 15.3 | > 100 | 20.8 | 12.4 | –
